MrgX1 antag = blocks BAM8-22 activation of human MrgX1 receptor; MRGX1-HEK293 calcium flux, Fluo-4, BAM8-22 antagonism; hits give low values; 310,000 compounds, 1.3% hits; B-score at 10 µM; AID 588676;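 active = calcium-response B-score plate-corrected more than 3 library SD below zero, starting fluorescence within 5 deviations, no agonist response on first addition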;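 also: peak minus trough fluorescence over baseline after final BAM8-22 challenge near maximal dose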
Target sequence (Q96LB2 whole entry, looked up): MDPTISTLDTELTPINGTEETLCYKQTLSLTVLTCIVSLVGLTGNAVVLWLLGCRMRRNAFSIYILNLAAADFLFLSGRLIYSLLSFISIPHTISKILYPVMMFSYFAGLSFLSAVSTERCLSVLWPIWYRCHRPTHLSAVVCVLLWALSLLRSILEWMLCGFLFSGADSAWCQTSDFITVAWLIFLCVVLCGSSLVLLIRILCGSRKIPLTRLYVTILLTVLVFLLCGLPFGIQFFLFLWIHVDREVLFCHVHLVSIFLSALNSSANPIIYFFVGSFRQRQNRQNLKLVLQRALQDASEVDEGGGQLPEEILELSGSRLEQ
RGS4 pot = RGS4 potentiation or activation | HEK293 M3R/inducible RGS4, carbachol calcium flux Fluo4; hits give low values | B-score at 10 µM | 310,000 compounds, 0.92% hits;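 active = B-score of the integrated calcium signal more than 4 SD below the library mean, with starting fluorescence not abnormally high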;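 also: negative B-score means reduced calcium response which marks RGS4 activation or potentiation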
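Reagent: ECmax carbachol challenge; Test system: M3R-expressing HEK293 line, RGS4 induced by doxycycline; Schedule: overnight RGS4 induction, 30 min dye load 37 °C, 20 min compound RT; Detection: calcium dye Fluo4 fluorescence; Read-out: Agonist-evoked peak-minus-minimum fluorescence over baseline, integrated ratio, B score.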
RGS4 block = human RGS4 inhibition; P49798; AID 463165; HEK293 M3R/RGS4 inducible, Fluo-4 calcium flux; hits give high values; triggered by carbachol at its EC20; 310,000 compounds, 0.45% hits; B-score at 10 µM;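 active = B-score, a plate-corrected calcium signal, over three deviations above library mean, with baseline fluorescence within five deviations of library mean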;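 also: RGS4 expression induced by doxycycline in cells with stable M3 receptor; B-score is computed from the integrated fluorescence ratio over baseline after carbachol; higher B-score means a larger calcium signal and so more RGS4 inhibition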
Target sequence (P49798 whole entry, looked up): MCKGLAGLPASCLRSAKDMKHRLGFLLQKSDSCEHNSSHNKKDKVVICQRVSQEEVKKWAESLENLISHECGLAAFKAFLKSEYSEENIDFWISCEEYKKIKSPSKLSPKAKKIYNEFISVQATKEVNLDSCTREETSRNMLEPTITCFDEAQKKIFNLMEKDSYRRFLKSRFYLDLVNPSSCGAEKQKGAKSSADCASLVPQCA
MrgX1 allo act = allosterically activates human MrgX1 receptor signaling; Q96LB2; MrgX1-HEK293, Fluo-4 calcium flux, FDSS; hits give high values; B-score at 10 µM; 310,000 compounds, 0.63% hits; AID 588675;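 active = plate-corrected calcium response at least 3 library SD above typical, normal starting fluorescence, not activating the receptor alone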;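 also: compound read alongside a low EC10 to EC30 dose of BAM8-22 agonist; peak minus trough fluorescence over baseline measured at the second addition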
MrgX1 ag = activates human MrgX1 receptor signaling. AID 588627. B-score at 10 µM. 310,000 compounds, 0.44% hits. MrgX1-HEK293 cells, Fluo-4 calcium fluorescence, agonist mode; hits give high values. Q96LB2;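 active = calcium response B-score plate-corrected fluorescence ratio at least 3 library SD, with starting fluorescence B-score inside 5 SD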
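Test system: Stable human MrgX1 HEK293 cell line | Schedule: Overnight plating before 1 h dye loading | Read-out basis: Baseline-normalised fluorescence change ratio, B-scored | Detection: Kinetic calcium dye fluorescence, Fluo-4 NW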
MrgX1 PAM conf = confirmation of human MrgX1 receptor positive allosteric modulators. shares compounds with MrgX1 allo act. MrgX1-HEK293, Fluo-4 calcium fluorescence, FDSS. activation (ratio percentage), % at 10 µM. 1,200 compounds, 13% hits;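 active = ratio at least 3 SD above the weak peptide control, stable starting fluorescence, no direct agonism earlier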;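 also: compound followed by low BAM8-22 agonist challenge near EC20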
HEK293 Ca flux = MrgX1 antagonist counter-screen hit in parental HEK293 cells; shares compounds with MrgX1 antag; Fluo-4 calcium fluorescence, FDSS; fluorescence ratio F(max-min)/F0 at 10 µM; 4,000 compounds, 2% hits; AID 624111;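 active = duplicate-averaged calcium fluorescence ratio at least three times the standard deviation of buffer wells, a nonspecific response in parental cells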
HEK293 Ca counter = counter-screen for MrgX1 allosteric activators: effect in parental HEK293 cells; AID 624114; shares compounds with MrgX1 antag; parental HEK293 calcium flux, Fluo-4 fluorescence ratio; hits give high values; fluorescence ratio F(max-min)/F0 at 10 µM; 4,000 compounds, 0.4% hits;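 active = calcium fluorescence ratio, averaged over duplicates, at least 3 SD of the buffer-well ratio, meaning a nonspecific response in receptor-free cells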;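 also: untransfected parental HEK293 lacking MrgX1 used as counterscreen for MrgX1 allosteric activators; fluorescence change taken during the second addition on a kinetic imager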
HEK293 Ca cntr2 = activity in parental HEK293 cells lacking MrgX1 receptor; shares compounds with MrgX1 antag; Fluo-4 calcium fluorescence (FDSS); hits give high values; fluorescence ratio F(max-min)/F0 at 10 µM; 4,000 compounds, 8.7% hits; AID 624115;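 active = calcium fluorescence ratio at least three times the spread of buffer wells, meaning a non-specific response in parental cells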
Of the large screens only hits and unclear results are named; the others gave an inactive call (follow-up assays come after a bar, where shown). Shown are actives, neighbours in structure and some others; about 3.5% of the full set was active somewhere.

CC12COC3(C(=O)Nc4ccc5ccccc5c4)CC1CCC32C (stereo not drawn)	MrgX1 allo act 17 | MrgX1 PAM conf inactive | HEK293 Ca flux inactive | HEK293 Ca counter inactive | HEK293 Ca cntr2 inactive
CCc1cc2cc(C)ccc2nc1SCC(=O)N1CCN(C(=O)c2ccco2)CC1	MrgX1 allo act 11.1 (no result: RGS4 pot, RGS4 block) | MrgX1 PAM conf inactive | HEK293 Ca flux inactive | HEK293 Ca counter inactive | HEK293 Ca cntr2 inactive
CSC(=O)NC(=O)NC(=O)c1ccc([N+](=O)[O-])cc1	none
COC(=O)c1ccccc1NC(=O)c1ccccc1N(C)S(C)(=O)=O	MrgX1 allo act 10.3 | MrgX1 PAM conf inactive | HEK293 Ca flux inactive | HEK293 Ca counter inactive | HEK293 Ca cntr2 inactive
O=C(CC1OC(=O)c2ccccc21)Nc1cc(Cl)ccc1N1CCCC1 (stereo not drawn)	none
CCCCn1c(N)c(N(CC(C)C)C(=O)CSc2nnc(-c3ccc(Cl)cc3)o2)c(=O)[nH]c1=O	none
O=C(NC(=S)NCCc1ccccc1)C1CCCCC1	none
COC(=O)c1cc(C#N)c(SCc2ccccc2)nc1C	MrgX1 allo act 6.9 | MrgX1 PAM conf inactive | HEK293 Ca flux inactive | HEK293 Ca counter inactive | HEK293 Ca cntr2 inactive
CCc1nnc(NC(=O)c2cc(C)nc3ccccc23)s1	none
CCOc1ccc(CCNC(=O)CCc2nnc3ccc(N4CCCCC4)nn23)cc1OCC	none
Cc1ccccc1C(=O)OC1CCCN(C)C1 (stereo not drawn)	none
Cc1ccc2[nH]c(=O)c(CN(CC3CCCO3)C(=O)c3cccs3)cc2c1 (stereo not drawn)	MrgX1 allo act 35 | MrgX1 PAM conf inactive | HEK293 Ca flux inactive | HEK293 Ca counter inactive | HEK293 Ca cntr2 inactive
CC(=O)Cc1nsc(NC(=O)c2ccc(Br)o2)n1	MrgX1 allo act 7.4 | MrgX1 PAM conf inactive | HEK293 Ca flux inactive | HEK293 Ca counter inactive | HEK293 Ca cntr2 inactive
COCCNC(=O)CN(C(=O)CCC(=O)Nc1nccs1)c1ccc2c(c1)OCO2	MrgX1 allo act 33 | MrgX1 PAM conf inactive | HEK293 Ca flux inactive | HEK293 Ca counter inactive | HEK293 Ca cntr2 inactive
Cn1cccc1/C=N/n1c(-c2ccc(Cl)cc2)n[nH]c1=S	none
Cc1sc(NC(=O)c2ccccc2F)c(CN2CCCCC2)c1C	MrgX1 allo act 9.4 | MrgX1 PAM conf inactive | HEK293 Ca flux inactive | HEK293 Ca counter inactive | HEK293 Ca cntr2 inactive
COCCN(C(=O)CCl)C(C(=O)NC1CCCCC1)c1ccccc1C (stereo not drawn)	none
CCOC(=O)c1ccc2c(c1)nc(-c1ccccn1)n2CC	MrgX1 allo act 7.57 | MrgX1 PAM conf inactive | HEK293 Ca flux inactive | HEK293 Ca counter inactive | HEK293 Ca cntr2 inactive
Nc1c(C(=O)N2CCCCCC2)oc2ccccc12	MrgX1 allo act 10 | MrgX1 PAM conf inactive | HEK293 Ca flux inactive | HEK293 Ca counter inactive | HEK293 Ca cntr2 inactive
COc1ccc(C(=O)COC(=O)CCN2C(=O)[C@@H]3[C@H](C2=O)[C@@H]2C[C@H]3C(Br)C2Br)cc1 (stereo partly drawn)	none
CC(Oc1ccc(F)cc1)C(=O)Nc1ccccc1N1CCCCC1 (stereo not drawn)	MrgX1 allo act 12 | MrgX1 PAM conf inactive | HEK293 Ca flux inactive | HEK293 Ca counter inactive | HEK293 Ca cntr2 inactive
Cc1ccn2c(Nc3ccccc3C)c(-c3ccccn3)nc2c1	MrgX1 allo act 9.14 | MrgX1 PAM conf inactive | HEK293 Ca flux inactive | HEK293 Ca counter inactive | HEK293 Ca cntr2 inactive
CC(C)c1ccc(/C=C2\CC/C(=C\C=N\N(C)C)C2=O)cc1	none
O=C(NCCCNC(=O)c1ccc(-c2cccc(Cl)c2)o1)c1cnccn1	MrgX1 allo act 13 | MrgX1 PAM conf inactive | HEK293 Ca flux inactive | HEK293 Ca counter inactive | HEK293 Ca cntr2 inactive
Cc1ccc(NC(=O)CCNC(=O)c2ccco2)cc1Cl	none
CS(=O)(=O)n1nc(OC(=O)c2cccc3ccccc23)cc1N	MrgX1 allo act 6.5 | MrgX1 PAM conf 14% | HEK293 Ca flux inactive | HEK293 Ca counter inactive | HEK293 Ca cntr2 inactive
CN(C)S(=O)(=O)c1cccc(NC(=O)c2c[nH]c3ccccc23)c1	MrgX1 allo act 9.87 | MrgX1 PAM conf inactive | HEK293 Ca flux inactive | HEK293 Ca counter inactive | HEK293 Ca cntr2 inactive
O=C(CSc1nc(-c2ccccc2)cs1)NCCN1C(=O)CSC1=O	MrgX1 allo act 10 | MrgX1 PAM conf inactive | HEK293 Ca flux inactive | HEK293 Ca counter inactive | HEK293 Ca cntr2 inactive
CCCCn1c(N)c(N(CCOC)C(=O)COC(=O)COc2c(C)cccc2C)c(=O)[nH]c1=O	none
Cc1csc(SCC(=O)NCc2ccccc2Cl)n1	none
Cc1cc(OCC(=O)Nc2ccccc2N2CCCC2)ccc1C(C)C	MrgX1 allo act 22 | MrgX1 PAM conf 13% | HEK293 Ca flux inactive | HEK293 Ca counter inactive | HEK293 Ca cntr2 inactive
Cc1ccc2nsnc2c1S(=O)(=O)Nc1ccccc1C(=O)O	none
Cc1ccccc1CC(=O)N1CCCC1	none
COC(=O)c1ccc(OCCCCN2CC(C)OC(C)C2)cc1 (stereo not drawn)	MrgX1 allo act 10 | MrgX1 PAM conf inactive | HEK293 Ca flux inactive | HEK293 Ca counter inactive | HEK293 Ca cntr2 inactive
Cc1nnsc1-c1c(C(=O)N2CCOCC2)c(C)nn1-c1ccc(Cl)cc1	none
Cc1cc2oc(=O)cc(CN3CCCCC3)c2cc1O	none
Cn1c(=O)c2c(nc(N3CCCCCC3)n2CCSc2nc3ccccc3o2)n(C)c1=O	MrgX1 allo act 7.1 | MrgX1 PAM conf inactive | HEK293 Ca flux inactive | HEK293 Ca counter inactive | HEK293 Ca cntr2 inactive
Oc1cccc(/C=N/N(Cc2ccccc2)c2ccccc2)c1	none
COc1cc(Cl)c(C)cc1NC(=O)CSc1nnc(CCC(=O)O)c(=O)[nH]1	none
Nc1nc2ccccc2n1CCOc1ccc(Cl)cc1	MrgX1 allo act 6.58 | MrgX1 PAM conf inactive | HEK293 Ca flux inactive | HEK293 Ca counter inactive | HEK293 Ca cntr2 inactive
COc1cccc(CC(=O)Nc2ccccc2N2CCCC2)c1	MrgX1 allo act 9.4 | MrgX1 PAM conf inactive | HEK293 Ca flux inactive | HEK293 Ca counter inactive | HEK293 Ca cntr2 inactive

Screening data: PubChem, Johns Hopkins Ion Channel Center
